Bioassay records: PubChem, several laboratories
MPTP inh: blocks calcium-induced mitochondrial swelling | isolated mouse mitochondria, Ca2+ swelling absorbance, 30 min | inhibition, % at 10 µM | 360,000 compounds, 1.4% hits;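 active means inhibition of 50% or more, scaled per plate between neutral and stimulator controls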;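 further: 0% = DMSO wells given calcium and 100% = 1 mM EGTA wells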
ADAM17 inh: inhibits human ADAM17 | recombinant ADAM17, EDANS/DABCYL FRET peptide cleavage | 370,000 compounds, 0.83% hits | P78536 | AID 720648 | inhibition, % at 6.95 µM;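 active means inhibition above the mean of compounds lying between control limits plus 3 SD, set per campaign, cut at about 8.5% in these data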;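 further: 0% = DMSO-only wells as the low control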
Target sequence (P78536 215-824 limits assumed): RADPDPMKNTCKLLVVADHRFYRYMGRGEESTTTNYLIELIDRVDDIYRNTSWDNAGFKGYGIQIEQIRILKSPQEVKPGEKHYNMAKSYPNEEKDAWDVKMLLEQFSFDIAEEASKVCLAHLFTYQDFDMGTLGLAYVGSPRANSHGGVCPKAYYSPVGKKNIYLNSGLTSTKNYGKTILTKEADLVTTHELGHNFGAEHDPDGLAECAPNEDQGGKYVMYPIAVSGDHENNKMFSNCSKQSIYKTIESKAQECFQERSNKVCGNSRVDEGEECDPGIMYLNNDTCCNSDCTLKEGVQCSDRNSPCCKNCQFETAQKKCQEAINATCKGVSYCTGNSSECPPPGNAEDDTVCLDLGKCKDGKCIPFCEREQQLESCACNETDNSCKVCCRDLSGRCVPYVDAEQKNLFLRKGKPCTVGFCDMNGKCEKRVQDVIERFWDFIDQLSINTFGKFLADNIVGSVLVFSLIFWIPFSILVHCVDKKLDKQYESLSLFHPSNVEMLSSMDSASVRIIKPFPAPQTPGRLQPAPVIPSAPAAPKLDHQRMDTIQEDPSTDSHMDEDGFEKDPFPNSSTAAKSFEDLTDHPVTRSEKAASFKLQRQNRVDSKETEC
MT1-MMP act inh: blocks activation of human MT1-MMP | HT1080 RFP-PRO-GFP cells, GFP/RFP ratio fluorescence, overnight; percent of plate control window, DMSO zero | GFP/RFP ratio change, % at 20 µM | 360,000 compounds, 0.061% hits;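 active means GFP/RFP ratio change of at least 30% with cell ATP level not reduced by more than half and red fluorescence within 50% of control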
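Compound: 20 µM single dose, 1% DMSO / System: HT1080 RFP-PRO-GFP cells / Controls: DMSO and RFP-L50D-GFP cell wells / Read-out basis: GFP/RFP fluorescence ratio / Schedule: overnight compound exposure at 37 °C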
ADAM10 inh: inhibitors of human ADAM10 | recombinant ADAM10, EDANS/DABCYL FRET peptide cleavage, 3 h | inhibition, % at 7 µM | 370,000 compounds, 0.62% hits;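 active means inhibition above a per-campaign cutoff equal to the mean of compounds falling between control-based bounds plus 3 SD, cut at about 20% in these data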;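 further: 0% = DMSO wells while the 100% control is not disclosed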
GRIN3A LBD mod: NR3A (human) ligand-binding domain modulation. NR3A LBD differential scanning fluorimetry, Tm shift; 0% = protein alone, 100% = glycine-bound protein. Tm shift relative to glycine control, % at 25 µM. 340,000 compounds, 2.5% hits;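 active means melting temperature shift of at least 10% of the positive control shift, at one fixed dose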
SKN-1 inh: inhibitors of C. elegans SKN-1. AID 624304. 360,000 compounds, 0.49% hits. C. elegans VP596 Pgst-4::GFP/RFP ratio, acrylamide-induced, 24 h. inhibition, % at 21.8 µM;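 active means interference check ratio from 0.5 to 1.5 plus GFP to RFP signal ratio inhibition reaching or exceeding a fixed threshold, cut at about 30% in these data, passing the limit was not always enough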
An asterisk follows results filed as active. In the library only some 4.7% were active in any assay of this set; here they are far more common.

Screening CCN(CC(=O)NC1CCCC1)S(=O)(=O)c1ccc(C)cc1 returned MPTP inh -1, ADAM17 inh 1, MT1-MMP act inh 16, ADAM10 inh -2, GRIN3A LBD mod 0 and SKN-1 inh 8.
For CC(=O)Nc1c2c(nn1-c1cccc(Cl)c1)CS(=O)(=O)C2 the results were MPTP inh -1, ADAM17 inh 1, MT1-MMP act inh 1, ADAM10 inh 6, GRIN3A LBD mod 3 and SKN-1 inh 5.
Screening O=C(/C=C1\SC(=O)N(CC(=O)Nc2ccc(Cl)cc2)C1=O)Nc1ccc(F)cc1 returned MPTP inh 1, ADAM17 inh 0, MT1-MMP act inh 1, ADAM10 inh -4, GRIN3A LBD mod 36* and SKN-1 inh 9.
Screening Cc1cc(C(=O)O)ccc1-n1c(C)cc(/C=C2\SC(=O)NC2=O)c1C returned MPTP inh 2, ADAM17 inh -4, MT1-MMP act inh 6, ADAM10 inh -10, GRIN3A LBD mod 0 and SKN-1 inh 0.
Cc1ccc(C(C(=O)NC2CCCCC2)N(CC2CCCO2)C(=O)CCCC(=O)Nc2ccccn2)cc1 (centres undefined) was read as MPTP inh 0, ADAM17 inh -2, MT1-MMP act inh 1, ADAM10 inh -6, GRIN3A LBD mod 0 and SKN-1 inh -6.
`Nc1nc(-c2ccccc2)nc2sc3c(c12)CCCC3` gave MPTP inh 0, ADAM17 inh -25, MT1-MMP act inh 4, ADAM10 inh -50, GRIN3A LBD mod 14* and SKN-1 inh 22.
`Cc1ccc(-c2nnc3ccc(SCC(=O)N4CCCc5ccccc54)nn23)cc1` gave MPTP inh 4, ADAM17 inh -5, MT1-MMP act inh -12, ADAM10 inh -5, GRIN3A LBD mod 18* and SKN-1 inh 1.
`COc1ccc(CN2CCN(C(=O)c3cccs3)CC2)cc1` gave MPTP inh 1, ADAM17 inh 0, MT1-MMP act inh 1, ADAM10 inh -1, GRIN3A LBD mod -2 and SKN-1 inh -2.
CCn1c(/C=C/c2c(C)n(CC)c3ccccc23)nc2ccccc2c1=O was read as MPTP inh 2, ADAM17 inh -3, MT1-MMP act inh -16, ADAM10 inh -1, GRIN3A LBD mod 10 and SKN-1 inh -6.
Screening CCCNC(=O)COC(=O)c1ccc(S(=O)(=O)N2CCCCCC2)cc1 returned MPTP inh -2, ADAM17 inh -1, MT1-MMP act inh 3, ADAM10 inh 3, GRIN3A LBD mod -1 and SKN-1 inh 0.
`Nc1ccc2nc(C(F)(F)F)[nH]c2c1` gave MPTP inh 1, ADAM17 inh 0, MT1-MMP act inh 0, ADAM10 inh -1, GRIN3A LBD mod 1 and SKN-1 inh 9.
Cc1noc(C)c1COc1ccc(C(=O)N2CC(C)CC(C)C2)cc1 (centres undefined) was read as MPTP inh -1, ADAM17 inh -7, MT1-MMP act inh -1, ADAM10 inh -12, GRIN3A LBD mod 0 and SKN-1 inh 24.
OCC1(CCOc2ccccc2)CCN(Cc2ccc3cccc(F)c3n2)CC1 was read as MPTP inh -1, ADAM17 inh 1, MT1-MMP act inh 5, ADAM10 inh 0, GRIN3A LBD mod 2 and SKN-1 inh -6.
Screening Cc1ccc2cc(C(c3nnnn3C(C)(C)C)N3CCCCCC3)c(=O)[nH]c2c1 (centres undefined) returned MPTP inh -2, MT1-MMP act inh 3, GRIN3A LBD mod 11* and SKN-1 inh 1.
Screening CS(=O)(=O)c1nc(S(=O)(=O)c2ccc(Cl)cc2)c(N2CCN(CCO)CC2)s1 returned MPTP inh -1, ADAM17 inh 2, MT1-MMP act inh -3, ADAM10 inh -1, GRIN3A LBD mod 0 and SKN-1 inh 3.
`N#Cc1cc(-c2ccccc2)cn(Cc2c(Cl)cccc2Cl)c1=O` gave MPTP inh 0, ADAM17 inh -10, MT1-MMP act inh -1, ADAM10 inh -36, GRIN3A LBD mod 11* and SKN-1 inh 13.
Screening O=C(Nc1ccc2oc(=O)ccc2c1)c1cc2ccccc2o1 returned MPTP inh 8, ADAM17 inh -37, MT1-MMP act inh 10, ADAM10 inh -93, GRIN3A LBD mod 9 and SKN-1 inh 11.
Cc1cc(SCC(=O)Nc2ccc(O)cc2)n2nc(C)c(-c3ccccc3)c2n1 was read as MPTP inh 4, ADAM17 inh 1, MT1-MMP act inh -8, ADAM10 inh 9, GRIN3A LBD mod 7 and SKN-1 inh -16.
`C#CCSc1nnc(-c2cccc3ccccc23)o1` gave MPTP inh 0, ADAM17 inh -10, MT1-MMP act inh 6, ADAM10 inh -24, GRIN3A LBD mod 0 and SKN-1 inh 82*.
Screening COc1ccc(C2(c3ccc(OC)cc3)NC(=O)N(CC(=O)NC3CCS(=O)(=O)C3)C2=O)cc1 (centres undefined) returned MPTP inh -1, ADAM17 inh -6, MT1-MMP act inh -4, ADAM10 inh -19, GRIN3A LBD mod 0 and SKN-1 inh 40*.
Screening O=S(=O)(c1ccc2nc(Nc3ccccc3)ccc2c1)N1CCCCC1 returned MPTP inh -1, ADAM17 inh -58, MT1-MMP act inh 11, ADAM10 inh -158, GRIN3A LBD mod 30* and SKN-1 inh 8.
`CCn1c(=O)n(CC(=O)NC2CCCC(C)C2C)c(=O)c2ccccc21` (centres undefined) gave MPTP inh -3, ADAM17 inh -5, MT1-MMP act inh 5, ADAM10 inh -2, GRIN3A LBD mod 11* and SKN-1 inh 13.
`N#CCCCSc1nnc(Cc2ccc3c(c2)OCO3)o1` gave MPTP inh 1, ADAM17 inh 1, MT1-MMP act inh 2, ADAM10 inh 1, GRIN3A LBD mod 12* and SKN-1 inh 20.
For Fc1ccccc1Nc1nc2ccccc2o1 the results were MPTP inh 1, ADAM17 inh 4, MT1-MMP act inh 1, ADAM10 inh 6, GRIN3A LBD mod 34* and SKN-1 inh 11.
For Cc1cccc(NC(=O)Nc2ccc(Cl)c(Cl)c2)n1 the results were MPTP inh 12, ADAM17 inh -3, MT1-MMP act inh -6, ADAM10 inh -3, GRIN3A LBD mod 3 and SKN-1 inh 20.
COC(=O)[C@@H]1C[C@@]2(O)[C@H](O)[C@H](O)[C@H](O)C[C@H]2N1Cc1cc(F)ccc1F was read as MPTP inh -1, ADAM17 inh -2, MT1-MMP act inh 8, ADAM10 inh -4, GRIN3A LBD mod 11* and SKN-1 inh -12.
`Cc1ccc(Oc2nc(C(F)(F)F)nc3ccccc23)cc1` gave MPTP inh 5, ADAM17 inh -1, MT1-MMP act inh -1, ADAM10 inh 6, GRIN3A LBD mod -1 and SKN-1 inh -8.
